Assay results published in ChEMBL document CHEMBL1153527, “Discovery of a novel series of quinolone and naphthyridine derivatives as potential topoisomerase I inhibitors by scaffold modification” (J Med Chem, 2009).
pIC50: −log10 of the molar value. The source made the active and inactive calls. No cut-off for these calls is given here.

How the values were obtained:
Mus musculus [1] = test: Toxicity in athymic BALB/c nude mouse xenografted with human HT-29 cells assessed as change in body weight at 75 mg/kg, ip for 10 days measured after 30 days; type: organism-based; design: dose 75 mg/kg, route intraperitoneal; details: in vivo, 720 h
Method in brief: (§1)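 Nude mouse HT-29 xenograft model as above: female athymic BALB/c, 18-22 g, n=6 per group. Dosing was i.p. daily in 400 μL for 10 consecutive days at 75 or 150 mg/kg, with saline controls. Body weight and tumour volume were recorded every 4 days, and the study ended on day 30. Weights were compared with controls by Student's t test.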

Mus musculus [2] = test: Toxicity in athymic BALB/c nude mouse xenografted with human HT-29 cells assessed as morbidity at 150 mg/kg, ip for 10 days measured after 30 days; type: organism-based; design: dose 150 mg/kg, route intraperitoneal; details: in vivo, 720 h; method in brief: as §1
Mus musculus [3] = test: Toxicity in athymic BALB/c nude mouse xenografted with human HT-29 cells assessed as morbidity at 75 mg/kg, ip for 10 days measured after 30 days; type: organism-based; design: dose 75 mg/kg, route intraperitoneal; details: in vivo, 720 h; method in brief: as §1
PC-3 = test: Cytotoxicity against p53-deficient human PC3 cells after 48 hrs by SRB assay; type: functional, cell-based; details: PC-3, 48 h
Method in brief: (§2)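 Cell lines came from CCRC, Taiwan. Cells were seeded at about 5 × 10^3 per well and left overnight. They were then given serum-free medium containing 0-10 μM compound (0.08-10 μM serial dilutions) for 48 h at 37 °C. Cells were fixed with TCA (10% final), stained with SRB (0.4% final), and the dye was dissolved in 10 mM Tris with A515 read. IC50 was taken from a fitted log concentration-response curve.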

[4] = Solubility in assay condition at 50 uM; type: physicochemical
A549 = test: Cytotoxicity against human A549 cells expressing wild type p53 after 48 hrs by SRB assay; type: functional, cell-based; details: A549, 48 h; method in brief: as §2
[5] = molecular target: T1, DNA topoisomerase 1 (Homo sapiens) (UniProt P11387); test: Inhibition of DNA topoisomerase 1-mediated supercoiled Escherichia coli pBR322 DNA relaxation upto 25 uM after 30 mins
T1 sequence (whole entry): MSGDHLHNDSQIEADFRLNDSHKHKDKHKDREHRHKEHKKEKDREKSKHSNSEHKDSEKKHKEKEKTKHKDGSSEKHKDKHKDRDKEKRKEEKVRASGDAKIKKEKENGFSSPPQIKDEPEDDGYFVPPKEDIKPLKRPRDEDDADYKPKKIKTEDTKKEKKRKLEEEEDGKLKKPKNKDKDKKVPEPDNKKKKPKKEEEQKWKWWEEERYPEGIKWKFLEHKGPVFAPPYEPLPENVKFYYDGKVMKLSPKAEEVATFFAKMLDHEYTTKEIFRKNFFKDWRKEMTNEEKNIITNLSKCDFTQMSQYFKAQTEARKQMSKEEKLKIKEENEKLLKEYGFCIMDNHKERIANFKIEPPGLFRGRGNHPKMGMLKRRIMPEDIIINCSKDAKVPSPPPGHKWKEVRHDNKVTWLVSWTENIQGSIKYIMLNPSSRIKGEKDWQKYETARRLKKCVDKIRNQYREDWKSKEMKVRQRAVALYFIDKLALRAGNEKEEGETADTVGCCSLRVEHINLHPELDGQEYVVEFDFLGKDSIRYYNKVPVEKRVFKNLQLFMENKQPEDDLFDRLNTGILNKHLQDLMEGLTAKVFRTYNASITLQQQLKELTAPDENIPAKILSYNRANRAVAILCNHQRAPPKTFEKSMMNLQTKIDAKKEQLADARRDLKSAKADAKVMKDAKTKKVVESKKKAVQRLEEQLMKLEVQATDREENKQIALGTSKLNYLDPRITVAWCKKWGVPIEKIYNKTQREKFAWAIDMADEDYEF

SK-OV-3 [6] = test: Induction of apoptosis in human SKOV3 cells assessed as morphological changes at 0.25 ug/mL after 24 hrs by immunostaining; type: functional, cell-based
Method in brief: (§3)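 SKOV3 and HT-29 cells were treated with 0.25 or 5 μg/mL for 24 h. Cell morphology was assessed by microscopy after fixation in 4% formaldehyde and Hoechst 33342 staining (10 μg/mL), against an untreated control.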

HT-29 [7] = test: Cytotoxicity against human HT-29 cells expressing p53 mutant after 48 hrs by SRB assay; type: functional, cell-based; details: HT-29, 48 h; method in brief: as §2
SK-OV-3 [8] = test: Induction of apoptosis in human SKOV3 cells assessed as morphological changes at 5 ug/mL after 24 hrs by immunostaining; type: functional, cell-based; method in brief: as §3
HepG2 = test: Cytotoxicity against human HepG2 cells expressing wild type p53 after 48 hrs by SRB assay; type: functional, cell-based; details: HepG2, 48 h; method in brief: as §2
Bel-7402 = test: Cytotoxicity against human Bel7402 cells after 48 hrs by MTT assay; type: functional, cell-based; details: Bel-7402, 48 h
THP-1 = test: Cytotoxicity against human THP1 cells expressing p53 mutant after 48 hrs by SRB assay; type: functional, cell-based; details: THP-1, 48 h
HT-29 [9] = test: Induction of apoptosis in human exponentially growing HT-29 cells; type: functional, cell-based; details: TDE = time-dependent effect
[10] = molecular target: T1, DNA topoisomerase 1 (Homo sapiens); test: Induction of human recombinant topoisomerase 1-mediated cleavage of 32P-labeled linearized pRYG plasmid DNA at 2.5 uM after 30 mins by agarose gel electrophoresis
Method in brief: (§4)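 Recombinant human Top I was incubated with HindIII-linearised pRYG plasmid, 3'-end-labelled with [α-32P]dCTP by Klenow fill-in (about 100000 cpm per reaction). Reactions were stopped with SDS and proteinase K at 45 °C, alkali-denatured, run on a 1% agarose gel and autoradiographed.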

[11] = tested on: DNA topoisomerase 2 (Bos taurus); test: Inhibition of topoisomerase 2 at 200 uM
HT-29 [12] = test: Antitumor activity against human HT-29 cells xenografted in athymic BALB/c nude mouse at 150 mg/kg, ip for 10 days measured after 30 days relative to placebo control; type: functional; details: route intraperitoneal
Method in brief: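 Female athymic BALB/c nude mice (35-40 days old, 18-22 g). HT-29 tumours first grown from 1 × 10^7 cells injected s.c. in the axillary fossa, then excised and transplanted. Treatment started at 100-300 mm3. Groups of n=6 were dosed i.p. daily in 400 μL: saline for 10 days, 5 mg/kg for 2 days, or 75/150 mg/kg for 10 days. Caliper volume was V=1/2·a·b². Values are relative to start volume, compared with placebo by Student's t test, and mice were killed on day 30.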

[13] = molecular target: T1, DNA topoisomerase 1 (Homo sapiens); test: Induction of human recombinant topoisomerase 1-mediated cleavage of 32P-labeled linearized pRYG plasmid DNA at 25 uM after 30 mins by agarose gel electrophoresis; method in brief: as §4
HT-29 [14] = test: Cell cycle distribution in human HT-29 cells assessed as accumulation at S phase upto 10 uM by flow cytometry; type: functional
Method in brief: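 HT-29 cells were exposed to vehicle or 1, 5 or 10 μM compound for 6, 12, 24 or 48 h. Floating and attached cells were collected, fixed in 70% ethanol and treated with 0.1% Triton X-100. They were stained with PI at 50 μg/mL plus RNaseA at 50 μg/mL for 30 min at room temperature in the dark. FL2 DNA content was read on 10000 cells by flow cytometry. The sub-G1 fraction was taken as apoptotic.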

For CCn1cc(-c2nc3ccc([N+](=O)[O-])cc3o2)c(=O)c2cc(F)c(N3CCNC(C)C3)c(F)c21 (stereo not drawn), the Activity (Mus musculus [1]) was “Non-toxic”, the Activity (Mus musculus [2]) was “Non-toxic” and the Activity (Mus musculus [3]) was “Non-toxic”. The GI50 (PC-3) was 3.3 µM, the pIC50 (PC-3) was 5.38 and the solubility [4] was “Insoluble”. The GI50 (A549) was 0.8 µM, the pIC50 (A549) was 5.82 and the inhibition [5] was “inactive”. The Activity (SK-OV-3 [6]) was “Active”, the GI50 (HT-29 [7]) was 1 µM and the pIC50 (HT-29 [7]) was 5.26. For the same molecule, the Activity (SK-OV-3 [8]) was “Active”, the GI50 (HepG2) was 2.8 µM and the pIC50 (HepG2) was 5.35. The pIC50 (Bel-7402) was 6.70, the pIC50 (THP-1) was 5.46 and the Activity (HT-29 [9]) was “tde”. The Activity [10] was “Active”, the inhibition [11] was “inactive” and the Activity (HT-29 [12]) was 65%. The Activity [13] was “Active” and the Activity (HT-29 [14]) was 5%.
